From ChEMBL document CHEMBL4393692, “Thiazolidinone/thiazole based hybrids - New class of antitrypanosomal agents” (Eur J Med Chem, 2019)
Activity calls are given as the source filed them. The rule behind the calls is not given here.

How the values were obtained:
[1] = Selectivity index, ratio of IC50 for human AB943 cells to IC50 of bloodstream form of Trypanosoma brucei gambiense Feo; assay type: toxicity; conditions: read-out: Ratio IC50
Summary of the method: (§1)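 Human primary fibroblasts grown in RPMI with 25 mM HEPES pH 7.3 and 10% FCS, 37°C, 5% CO2. After trypsinisation, seeded at 5000 cells/well and incubated 24 h. Then washed and exposed to two-fold drug dilutions, final DMSO below 1%, for 5 days. Resazurin added, fluorescence read (ex 530/em 590 nm) after 4 h. Growth inhibition vs DMSO control. SI = IC50 fibroblast / IC50 T. b. gambiense.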

[2] = Cytotoxicity against human AB943 cells assessed as reduction in cell viability after 5 days resazurin dye based fluorescence assay; conditions: 120 h; summary of the method: as §1
[3] = tested on: Trypanosoma brucei gambiense; test: Antitrypanosomal activity against bloodstream form of Trypanosoma brucei gambiense Feo reduction in parasite growth after 72 hrs by resazurin dye based fluorescence assay; assay type: functional, organism-based
Summary of the method: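 Bloodstream parasites cultured in HMI9 with 10% FCS at 37°C under 5% CO2. Log-phase cells harvested at 3000xg, plated at 10^5 cells/ml with dilutions from 10 down to 0.625 µg/ml (DMSO stocks) for 72 h. Resazurin added at 45 µM final, fluorescence read after a further 4 h. Inhibition vs DMSO control. IC50 from dose-response curve, mean ± SD of three independent experiments.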

[4] = tested on: Trypanosoma brucei brucei; test: Antitrypanosomal activity against bloodstream form of Trypanosoma brucei brucei 90-13 assessed as reduction in parasite growth at 10 ug/ml after 72 hrs by resazurin dye based fluorescence assay relative to control; assay type: functional; conditions: 90-13, 72 h
Summary of the method: (§2)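 Bloodstream forms grown in HMI9 + 10% FCS, 37°C, 5% CO2. Log-phase cells harvested at 3000xg and seeded at 10^5 cells/ml, exposed to test substance from DMSO stock at a single screening level of 10 or 1 µg/mL for 72 h. Resazurin added (final 45 µM), 4 h more, then fluorescence read. Growth inhibition expressed against DMSO control.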

[5] = tested on: Trypanosoma brucei brucei; test: Antitrypanosomal activity against bloodstream form of Trypanosoma brucei brucei 90-13 reduction in parasite growth at 1 ug/ml after 72 hrs by resazurin dye based fluorescence assay relative to control; assay type: functional; conditions: for inhibition at 1 µg/mL: 90-13, 72 h; summary of the method: as §2

| Structure (SMILES) | IC50 [3] | selectivity ratio [1] | IC50 [2] | inhibition at 10 µg/mL [4] | inhibition at 1 µg/mL [5] | inhibition [5] |
| --- | --- | --- | --- | --- | --- | --- |
| CCOC(=O)c1s/c(=N\N=C\c2c(-c3ccc([N+](=O)[O-])cc3)[nH]c3ccccc23)n(-c2ccc(O)cc2)c1C | 660 nM | 127 | 82900 nM |  |  |  |
| O=C1CS/C(=N\N=C\c2c(-c3ccc(Cl)cc3)[nH]c3ccccc23)N1c1ccc(O)cc1 | 820 nM | > 130 | > 100000 nM |  |  |  |
| O=C(O)CC1SC(N/N=C/C=C/c2ccccc2[N+](=O)[O-])=NC1=O (stereo not given) |  |  |  | 24.9% | 3.28% |  |
| O=C1N/C(=N/N=C/c2c(-c3ccc(Cl)cc3)[nH]c3ccccc23)SC1CCO (stereo not given) | 1490 nM | 7 | 8960 nM |  |  |  |
| CCc1nn2c(/C=N/N=c3\scc(-c4ccc(Br)cc4)n3-c3ccc(O)cc3)c(-c3ccc(Br)cc3)nc2s1 | 476 nM | > 150 | > 70000 nM |  |  |  |
| CC12CCC(C/C1=N/N=C1/NC(=O)C(CC(=O)Nc3ccc(Br)cc3)S1)C2(C)C (stereo not given) |  |  |  | 97% |  | inactive |
| CCc1nn2c(/C=N/N=C3\SC(CCOC(C)=O)C(=O)N3c3ccc(O)cc3)c(-c3ccc(Br)cc3)nc2s1 (stereo not given) | 1000 nM | 11 | 11200 nM |  |  |  |
| CCc1nn2c(/C=N/N=c3\scc(-c4ccc([N+](=O)[O-])cc4)n3-c3ccc(O)cc3)c(-c3ccc(Br)cc3)nc2s1 | 510 nM | > 150 | > 70000 nM |  |  |  |
| COc1cc(/C=N/N=C2\SC(CC(=O)c3ccc(F)cc3)C(=O)N2c2ccc(O)cc2)ccc1OCC(=O)O (stereo not given) |  |  |  | 14.5% | 15.1% |  |
| O=C1C(CCO)S/C(=N\N=C\c2c(-c3ccc(Cl)cc3)[nH]c3ccccc23)N1Cc1ccco1 (stereo not given) | 1400 nM | 4 | 6230 nM |  |  |  |
| CC12CCC(C/C1=N/N=C1/NC(=O)C(CC(=O)Nc3ccc(Cl)cc3)S1)C2(C)C (stereo not given) |  |  |  | 97.8% | 14.1% |  |
| O=[N+]([O-])c1ccc(-c2[nH]c3ccccc3c2/C=N/Nc2nc(-c3ccc(Br)cc3)cs2)cc1 | 2300 nM | > 40 | > 96400 nM |  |  |  |
| CCC1S/C(=N\N=C\c2c(-c3ccc([N+](=O)[O-])cc3)[nH]c3ccccc23)N(c2ccc(O)cc2)C1=O (stereo not given) | 140 nM | 60 | 8600 nM |  |  |  |
| CC(=O)OCCC1S/C(=N\N=C\c2c(-c3ccc(Cl)cc3)[nH]c3ccccc23)N(c2ccc(O)cc2)C1=O (stereo not given) | 380 nM | > 240 | > 90000 nM |  |  |  |
| CCOC(=O)c1sc(N/N=C/c2c(-c3ccc(Cl)cc3)[nH]c3ccccc23)nc1C | 530 nM | 39 | 20500 nM |  |  |  |
| O=C1CS/C(=N\N=C\c2c(-c3ccccc3)[nH]c3ccccc23)N1 | 230 nM | 57 | 13200 nM |  |  |  |

The next lines start with results.

| IC50 [3] | Structure (SMILES) | selectivity ratio [1] | IC50 [2] | inhibition at 10 µg/mL [4] | inhibition at 1 µg/mL [5] | inhibition [5] |
| --- | --- | --- | --- | --- | --- | --- |
| 5700 nM | C=CCSc1nn2c(/C=N/N=C3/NC(=O)C(CCOC(C)=O)S3)c(-c3ccccc3)nc2s1 (stereo not given) | 3 | 19200 nM |  |  |  |
| 631 nM | C=CCSc1nn2c(/C=N/N=c3\sc(C(=O)OCC)c(C)n3-c3ccc(O)cc3)c(-c3ccccc3)nc2s1 | > 130 | > 80000 nM |  |  |  |
| 652 nM | C=CCSc1nn2c(/C=N/N=c3/[nH]c(C)c(C(=O)OCC)s3)c(-c3ccccc3)nc2s1 | 7 | 4330 nM |  |  |  |
| 1200 nM | CCc1nn2c(/C=N/N=c3/[nH]c(-c4ccc(Br)cc4)cs3)c(-c3ccc([N+](=O)[O-])cc3)nc2s1 | > 70 | > 90000 nM |  |  |  |
| 3600 nM | C=CCSc1nn2c(/C=N/N=C3\SC(CC)C(=O)N3c3ccc(O)cc3)c(-c3ccccc3)nc2s1 (stereo not given) | > 26 | > 90000 nM |  |  |  |
| 745 nM | CCOC(=O)c1s/c(=N\N=C\c2c(-c3ccccc3)nc3sc(CC)nn23)n(-c2ccc(O)cc2)c1C | 69 | 51400 nM |  |  |  |
| 639 nM | CCOC(=O)c1s/c(=N\N=C\c2c(-c3ccc([N+](=O)[O-])cc3)nc3sc(CC)nn23)n(-c2ccc(O)cc2)c1C | > 130 | > 80000 nM |  |  |  |
